Results on 23 compounds are retold here after ChEMBL document CHEMBL1138888, “Activity of and initial mechanistic studies on a novel antileishmanial agent identified through in silico pharmacophore development and database searching” (J Med Chem, 2006).

For assay [1], the system named is Leishmania donovani. In words: Antileishmanial activity against Leishmania donovani axenic amastigotes. The class given is functional, organism-based. Summed up: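 L. donovani axenic amastigotes (MHOM/SD/62/1S-CL2D), adapted from promastigotes and kept at 37 °C in amastigote medium. 6 × 10^4 cells per well, 2-fold compound dilution series, 3 days at 37 °C in 5% CO2. Growth read by tetrazolium (CellTiter) absorbance at 490 nm. IC50 taken from a four-parameter dose-response fit; three or more separate experiments, error given as SD.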

Assay [2] has as its system Leishmania mexicana. Kind of assay: Reduction in Leishmania mexicana infection in mouse J774 macrophage at 25 nM. It counts as functional. More on the design: scale not given: the % may be the effect or the level left. Summed up: (§1)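 J774 macrophages (1 × 10^5 per well) allowed to adhere overnight, then infected with 1 × 10^6 L. mexicana promastigotes (MNYC/BCZ/62/M379) overnight at 33 °C. After washing, treated with compound or 1% DMSO vehicle for 3 days at 33 °C, methanol-fixed and Giemsa-stained. Percent reduction of infection is relative to controls; average ± range of two experiments.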

For assay [3], the system named is Leishmania mexicana. In words: Reduction in Leishmania mexicana infection in mouse J774 macrophage at 50 nM. It counts as functional. More on the design: scale not given: the % may be the effect or the level left. Summed up:
as §1

The test system of assay [4] is Leishmania mexicana. In words: Reduction in Leishmania mexicana infection in mouse J774 macrophage at 125 nM. It counts as functional. Set-up: scale not given: the % may be the effect or the level left. Summed up: as §1
The subject of the next assay is Vero. In words: Antiproliferative activity against Vero cell. The class given is functional, cell-based. To be noted: Chlorocebus sabaeus. The essentials: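 Vero cells grown in alpha-MEM with Glutamax-I, 10% heat-inactivated FBS, penicillin/streptomycin. 1 × 10^3 cells per well seeded with compounds over a 2-fold dilution series, run like the amastigote assay: 3 days at 37 °C, humidified, 5% CO2. Growth read by tetrazolium (CellTiter) absorbance at 490 nm. IC50 from four-parameter dose-response fit; three or more separate experiments.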

For assay [5], the system named is Leishmania donovani. Kind of assay: Cell cycle arrest in Leishmania donovani promastigotes by accumulation at G2/S phase at 2 uM. It counts as functional, organism-based. The conditions noted are these: in the assay text read “G2/M phase” for “G2/S phase”. Summed up:
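L. donovani promastigotes at 5 × 10^6 cells/mL in RPMI-based promastigote medium with 10% HI-FBS, treated or given vehicle (1% DMSO) for 2 days at 25 °C. Cells then methanol-fixed and stained with propidium iodide (10 µg/mL) with Triton X-100 and RNase A. DNA content per cell measured by flow cytometry; histograms representative of three experiments.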

The subject of another assay is Leishmania sp. In words: Inhibition of Leishmania tarentolae tubulin assembly. It counts as functional. The essentials: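 Purified L. tarentolae tubulin at 1.5 mg/mL in […] pH 6.9 with 1 mM MgCl2, 1 mM EGTA, 10% DMSO and 1 mM GTP, incubated at 30 °C with or without compound (2 or 20 µM tested). Assembly followed as turbidity at 351 nm.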
Assay [6] deals with Leishmania mexicana. Kind of assay: Reduction in Leishmania mexicana infection in mouse J774 macrophage at 2 uM. Set-up: scale not given: the % may be the effect or the level left. It counts as functional. Summed up:
as §1

In assay [7] the test system is Leishmania mexicana. In words: Reduction in Leishmania mexicana infection in mouse J774 macrophage at 4 uM. Set-up: scale not given: the % may be the effect or the level left. It counts as functional. Summed up:
as §1

Assay [8] relates to Leishmania mexicana. Kind of assay: Reduction in Leishmania mexicana infection in mouse J774 macrophage at 8 uM. The class given is functional. Set-up: scale not given: the % may be the effect or the level left. The essentials:
as §1

The test system of assay [9] is Leishmania donovani. Kind of assay: Reduction in Leishmania donovani load in infected BALB/c mouse at 50 mg/kg/day, ip. The class given is functional. To be noted: route intraperitoneal. Summed up:
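BALB/c mice, 12 weeks old, infected i.v. (tail vein) with 1 × 10^7 hamster-spleen-derived L. donovani amastigotes. After 7 days, dosed i.p. daily for 5 days in 0.5% methylcellulose/0.1% Tween-80/10% DMSO in water; vehicle controls run. Killed 4 days after treatment. Liver burden scored as LDUs from Giemsa-stained smears; mean ± SD of five mice.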

The source made the active and inactive calls. The calls are words filed in the database; no cut-off is given here.

`O=C1NC(=O)c2c1ccc(Sc1c(Cl)cccc1Cl)c2[N+](=O)[O-]` returned a half-inhibitory concentration (IC50) with Leishmania donovani [1] of 60 µM.

Consider `O=S(=O)(c1ccc(Cl)cc1)N1CCCN(Cc2ccc(Cl)cc2Cl)CC1`, for which the IC50 in the assay with Leishmania donovani [1] came out at 72 µM.

In the assay on Leishmania donovani [1], `COc1cc(C2SCCS2)cc(Br)c1Oc1cc(C)c(C(F)(F)F)cc1[N+](=O)[O-]` yielded a 50% inhibitory concentration (IC50) greater than 100 µM.

Take `CCCCN(CCCC)c1c([N+](=O)[O-])cc(S(=O)(=O)Nc2cccc(F)c2)cc1[N+](=O)[O-]`: in the assay on Leishmania donovani [1], half-maximal inhibition (IC50) was put at 5.7 µM.

On to `O=S(=O)(Nc1ccc(Oc2ccc(C(F)(F)F)cc2)cc1)c1cc(Cl)c(Cl)cc1Cl`, for which, in the assay with Leishmania donovani [1], the IC50 is 25 µM.

As for `CCCCN(CCCC)c1c([N+](=O)[O-])cc(S(=O)(=O)Nc2ccc(F)cc2)cc1[N+](=O)[O-]`, half-maximal inhibition in the assay with Leishmania donovani [1] (IC50) required 5.6 µM.

For `C[C@@H]1[C@H](O)[C@@H](C)/C=C/C=C/C=C/C=C/C=C/C=C/C=C/[C@H](O[C@@H]2O[C@H](C)[C@@H](O)[C@H](N)[C@@H]2O)C[C@@H]2O[C@](O)(C[C@@H](O)C[C@@H](O)[C@H](O)CC[C@@H](O)C[C@@H](O)CC(=O)O[C@H]1C)C[C@H](O)[C@H]2C(=O)O` [AMPHOTERICIN B], the Activity is given as 44% in the assay on Leishmania mexicana [2], 76% in the assay with Leishmania mexicana [3] and 96% with Leishmania mexicana [4].

Compound `COc1ccccc1NC(=O)CSCc1cnc(C)c(O)c1O` registered an IC50 in the assay with Leishmania donovani [1] greater than 100 µM.

For the compound `Cc1cc(Sc2c([N+](=O)[O-])cc(C(F)(F)F)cc2[N+](=O)[O-])c(Cl)cc1Cl`, the IC50 in the assay on Leishmania donovani [1] was 0.5 µM; with Vero it was 5.3 µM. Besides, the outcome in the assay on Leishmania donovani [5] and in the assay on Leishmania sp. was inactive. The Activity in the assay with Leishmania mexicana [6] came to 13%; in the assay on Leishmania mexicana [7] it was 43%; with Leishmania mexicana [8], 68%; with Leishmania donovani [9], 1583.

Compound `Cc1nc(-c2ccc(S(=O)(=O)Nc3ccc(Br)cc3Cl)s2)cs1` yielded an IC50 in the assay with Leishmania donovani [1] of 66.6 µM.

The compound `OC(CNCc1ccc(Cl)cc1Cl)Cn1c(-c2ccc(F)cc2)cc2ccccc21` (stereo not drawn) had an IC50 with Leishmania donovani [1] of 37 µM.

In the assay with Leishmania donovani [1], `CCCN(CCC)c1c([N+](=O)[O-])cc(S(=O)(=O)Nc2cccc(F)c2)cc1[N+](=O)[O-]` came in with an IC50 of 2.5 µM.

`COc1ccc(CCNc2ccc(C(F)(F)F)cc2[N+](=O)[O-])cc1OC` came in with an IC50 in the assay on Leishmania donovani [1] greater than 100 µM.

In the assay with Leishmania donovani [1], `Cc1cc(C)c(-n2nnnc2SCc2ccc(C(F)(F)F)cc2)c(C)c1` had an IC50 of 32 µM.

In the case of `O=C(O)c1ccccc1C(=O)NCCNc1ccc(C(F)(F)F)cn1`, the IC50 in the assay on Leishmania donovani [1] is greater than 100 µM.

In turn, `Cc1cc(Sc2nnc3oc(O)cc(C)c2-3)c(C)cc1Cl` showed an IC50 in the assay with Leishmania donovani [1] of 39 µM.

`Cc1cc(S(=O)(=O)c2c([N+](=O)[O-])cc(C(F)(F)F)cc2[N+](=O)[O-])c(Cl)cc1Cl`: the figures for the IC50 with Leishmania donovani [1] and with Vero were 2.3 µM and 24 µM, respectively.

Consider `O=[N+]([O-])c1ccc(Oc2c(Cl)cccc2Cl)c(Cl)c1Oc1c(Cl)cccc1Cl`, for which the half-maximal inhibitory concentration (IC50) with Leishmania donovani [1] amounted to 80 µM.

The compound `COc1ccc([N+](=O)[O-])c(OC)c1C(=O)NCCCn1ccnc1` returned an IC50 with Leishmania donovani [1] greater than 100 µM.

On to `O=C(CSCc1cccc(C(F)(F)F)c1)c1ccc(OCc2ccc(F)cc2)cc1`, for which the IC50 in the assay with Leishmania donovani [1] is greater than 100 µM.

In the assay on Leishmania donovani [1], `Cc1cc(C(=O)O)c(Sc2nccn2-c2ccc(Cl)cc2Cl)nc1C#N` returned an IC50 of 21 µM.

`CSc1cccc(-n2c(S)nnc2CCc2ccc(O)cc2)c1` yielded a half-maximal inhibitory concentration (IC50) in the assay on Leishmania donovani [1] greater than 100 µM.

In the assay with Leishmania donovani [1], `CC(=O)c1ccc(OCc2ccc(Cl)c(Cl)c2)c([N+](=O)[O-])c1` displayed a 50% inhibitory concentration (IC50) greater than 100 µM.
